The text below walks through data of ChEMBL document CHEMBL3352635 (Bioorg Med Chem Lett, 2014).

Activity calls are given as the source filed them. No cut-off for these calls is given here. A value given as a limit tells only on which side of the number the result lay.

Data set [1] deals with Rattus norvegicus. Description: Antiplatelet activity in Sprague-Dawley rat assessed as inhibition of TXB2 formation at 30 mg/kg, po od after 7 days by EIA relative to vehicle-treated control. It is filed as functional. Particulars: 168 h. The method in brief:
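Sprague–Dawley rats dosed orally once daily for 7 days with aspirin 30 mg/kg or prodrug 44.82 mg/kg (equimolar), with vehicle 1 ml/kg as control. Serum TXB2 levels estimated. Inhibition expressed as % reduction versus vehicle.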

The test system of data set [2] is Rattus norvegicus. Description: Toxicity in rat assessed as gastric lesion and ulcer area at 200 mg/kg, po after 5 hrs. It counts as organism-based, Stomach. Set-up: dose 200 mg/kg, route oral. Particulars: in vivo.
A short description of data set [3]: AUC in Wistar rat at 30 mg/kg, po. It is filed as ADME, organism-based. Also on record: dose 30 mg/kg, route oral. Particulars: plasma. The method in brief: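 Single oral dosing in Wistar rats to compare […]. Aspirin at 30 mg/kg or the prodrug at 44.83 mg/kg (equimolar to 30 mg/kg aspirin). Plasma aspirin measured over time. AUC in µg*h/mL.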
A short description of data set [4]: AUC in Sprague-Dawley rat at 30 mg/kg, po. Particulars: plasma. It is filed as ADME, organism-based. Set-up: dose 30 mg/kg, route oral. Put shortly:
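Plasma parent-drug concentration followed over time up to 8 h. AUC in µg*h/mL from the concentration–time profile. Cmax and Tmax taken from the profile.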

A short description of data set [5]: Metabolic stability in simulated gastric fluid assessed as chlorambucil level. It counts as ADME, tissue-based, Stomach. Particulars: simulated gi fluid.
Data set [6] can be described thus: Stability of the compound assessed as compound remaining at RT measured immediately. Particulars: read-out: Stability. It is filed as physicochemical. Put shortly:
(§1)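 Solid-state storage stability at room temperature and at 50 °C, followed for up to 1 month (25 days for one compound). Remaining compound measured, along with the amounts of parent drug and salicylic acid generated.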

A short description of data set [7]: Metabolic stability in simulated gastric fluid assessed as compound remaining at pH 1.2 after 15 mins by HPLC analysis. It counts as ADME. Particulars: read-out: Stability. The method in brief:
(§2)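 Compounds incubated at 37 °C in simulated gastric fluid (pH 1.2), simulated intestinal fluid (pH 6.8) or 100% human plasma for up to 180 min. […] Half-life estimated from the decay.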

Data set [8] concerns Rattus norvegicus. Description: Antiinflammatory activity in Sprague-Dawley rat assessed as plasma nitrate/nitrite at 41.60 mg/kg, po after 2 hrs. It is filed as functional. Particulars: dose 41.6 mg/kg. The method in brief: (§3)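 Sprague–Dawley rats given compounds orally, with vehicle-dosed controls. […] Plasma nitrate/nitrite (NOx) measured by the Griess method as an indirect measure of NO released, over 8 h (sampling included 1, 2, 4 and 6 h). Plasma nitrate/nitrite AUC in µM*h.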

Data set [9] is described as follows: Metabolic stability in simulated gastric fluid assessed as compound remaining at pH 1.2 after 60 mins by HPLC analysis. It is filed as ADME. Particulars: read-out: Stability. Put shortly: as §2
Data set [10] in a line: Stability of the compound assessed as compound remaining at 50 degC after 25 days. It is filed as physicochemical. Particulars: read-out: Drug metabolism. Put shortly:
as §1

Data set [11] can be described thus: Half life in simulated gastric fluid at pH 1.2 by HPLC analysis. It counts as ADME. Put shortly: as §2
Data set [12] is described as follows: Metabolic stability in simulated gastric fluid assessed as compound remaining at pH 1.2 after 30 mins by HPLC analysis. It is filed as ADME. Particulars: read-out: Stability. Put shortly:
as §2

Data set [13] concerns Rattus norvegicus. Description: Antiinflammatory activity in Sprague-Dawley rat assessed as plasma nitrate/nitrite AUC at 41.60 mg/kg, po by Griess assay (reference value: 371.1 uM.h). It counts as functional, organism-based. Set-up: dose 41.6 mg/kg. Put shortly:
as §3
For orientation: Nitrite, measured by Griess reagent, commonly stands in for NO production.

Data set [14] can be described thus: Stability of the compound assessed as compound remaining at RT after 25 days. It is filed as physicochemical. Particulars: read-out: Drug metabolism. Put shortly:
as §1

Data set [15] concerns Rattus norvegicus. Description: Antiinflammatory activity in Sprague-Dawley rat assessed as plasma nitrate/nitrite at 41.60 mg/kg, po after 4 hrs. Set-up: dose 41.6 mg/kg. It is filed as functional, organism-based. The method in brief:
as §3

Data set [16] in a line: Stability of the compound assessed as compound remaining at 50 degC measured immediately. It counts as physicochemical. Particulars: read-out: Stability. The method in brief:
as §1

Data set [17] can be described thus: Metabolic stability in simulated gastric fluid assessed as compound remaining at pH 1.2 after 10 mins by HPLC analysis. Particulars: read-out: Stability. It is filed as ADME. Put shortly:
as §2

The subject of data set [18] is Rattus norvegicus. Description: Antiinflammatory activity in Sprague-Dawley rat assessed as plasma nitrate/nitrite at 41.60 mg/kg, po after 6 hrs relative to control. It is filed as functional, organism-based. Set-up: dose 41.6 mg/kg. The method in brief:
as §3

Data set [19] relates to Rattus norvegicus. The data set is described as follows: Toxicity in rat assessed as gastric lesion and ulcer area at 138.67 mg/kg, po after 5 hrs. It counts as organism-based, Stomach. Particulars: in vivo. Set-up: dose 138.67 mg/kg, route oral.
Data set [20] concerns Rattus norvegicus. Description: Antiinflammatory activity in Sprague-Dawley rat assessed as plasma nitrate/nitrite at 41.60 mg/kg, po after 1 hr. Particulars: dose 41.6 mg/kg. It counts as functional. Put shortly: as §3
A short description of data set [21]: Metabolic stability in simulated gastric fluid assessed as compound remaining at pH 1.2 after 5 mins by HPLC analysis. Particulars: read-out: Stability. It counts as ADME. The method in brief:
as §2

Data set [22] is described as follows: Metabolic stability in simulated gastric fluid assessed as compound remaining at pH 1.2 measured immediately by HPLC analysis. Particulars: read-out: Stability. It is filed as ADME. The method in brief: as §2
Data set [23] can be described thus: Metabolic stability in simulated gastric fluid assessed as compound remaining at pH 1.2 after 180 mins by HPLC analysis. It counts as ADME. Particulars: read-out: Stability. The method in brief: as §2
A short description of data set [24]: Metabolic stability in simulated gastric fluid assessed as compound remaining at pH 1.2 after 120 mins by HPLC analysis. It is filed as ADME. Particulars: read-out: Stability. The method in brief: as §2
Data set [25] is described as follows: in vivo. Particulars: Sprague-Dawley, rat, plasma, po, 10 mg/kg.
The nature of data set [26]: in vivo. Particulars: Sprague-Dawley, rat, po, 10 mg/kg.
The nature of data set [27]: in vivo. Particulars: Sprague-Dawley, rat, plasma, po, 10 mg/kg. This is another data set of the same source.
Data set [28] can be described thus: in vivo. Particulars: Sprague-Dawley, rat, po, 10 mg/kg. The source holds these as a separate data set.
A short description of data set [29]: in vivo. Particulars: Sprague-Dawley, rat, plasma, po, 10 mg/kg. The source holds these as a separate data set.

As for `CC(=O)Oc1ccccc1C(=O)O` [ASPIRIN], the inhibition in vivo at 30 mg/kg in the data set on Rattus norvegicus [1] was determined as 76%. For the same compound, the Activity in the data set on Rattus norvegicus [2] is given as 93 mm2. Also, the AUC in data set [3] came out at 437 µg·h/mL; in data set [4], 91.1 µg·h/mL.
On to `CC(OC(=O)CCCc1ccc(N(CCCl)CCCl)cc1)O[N+](=O)[O-]` (stereo unspecified), for which the t1/2 in data set [5] is below 5 min.
`COc1ccc2cc([C@H](C)C(=O)OC(C)O[N+](=O)[O-])ccc2c1` (stereo partly specified): the remaining at 0 days in [6] and in [16] was 99.1% throughout. Besides, the remaining at 0.25 h in data set [7] was 65%. The Activity in the data set on Rattus norvegicus [8] is 120 µM; in the data set with Rattus norvegicus [19], 39 mm2; with Rattus norvegicus [20] it was 150 µM. Moreover, the remaining at 1 h in data set [9] was 0%. For the same compound, the remaining at 600 h turned out to be 99% in data set [10] and 98.9% in data set [14]. For the same compound, the half-life in [11] is below 30 min. For the same compound, the remaining at 0.5 h in [12] was 33%. Also, the AUC in the data set on Rattus norvegicus [13] was 687 µM·h. For the same compound, the outcome in the data set on Rattus norvegicus [15] and in the data set on Rattus norvegicus [18] was inactive. The remaining at 10 min in [17] was 75%. The remaining at 5 min in [21] is 85%. Further, in data set [22], the remaining at 0 min was 100%.
Consider `CCCC(OC(=O)[C@@H](C)c1ccc2cc(OC)ccc2c1)O[N+](=O)[O-]` (stereo partly specified), for which the remaining at 0.25 h in [7] was 83%. The remaining at 3 h in data set [23] is 39%. Besides, the remaining at 1 h in data set [9] is 75%. The half-life in [11] is below 180 min. The remaining at 0.5 h in data set [12] was 83%. Besides, the remaining at 2 h in data set [24] is 58%. In [17], the remaining at 10 min is 94%. Besides, the remaining at 5 min in data set [21] was 96%. Besides, the remaining at 0 min in [22] was 100%.
`COc1ccc2cc([C@H](C)C(=O)O)ccc2c1` [NAPROXEN] showed a Cmax at 2 h in “in vivo [25]” above 30000 ng/mL. The Cmax at 0.25 h in “in vivo [26]” worked out at 55000 ng/mL. This compound gave a Cmax at 4 h in “in vivo [27]” above 20000 ng/mL. The Tmax in the data set “in vivo [28]” was 15 min. In “in vivo [29]”, this compound displayed a Cmax at 8 h below 15000 ng/mL.

By inhibition in vivo is commonly meant the percentage by which the read-out fell short of the control. As usually defined, the half-life is the time in which the quantity being followed falls by half. A high value points to slow decline. The Cmax is the highest concentration seen after dosing. By Tmax is commonly meant the time from dosing to the highest level.
